Measurements: ChEMBL document CHEMBL1133562, “Pyrazole ligands: structure-affinity/activity relationships and estrogen receptor-alpha-selective agonists” (J Med Chem, 2000)

Experiments:
[1] = molecular target: T1, Estrogen receptor (Homo sapiens) (UniProt P03372); experiment: Relative binding affinity was determined for Estrogen receptor 1 using 10 nM [3H]-E2 as tracer (estradiol 100%)
T1 sequence (whole entry): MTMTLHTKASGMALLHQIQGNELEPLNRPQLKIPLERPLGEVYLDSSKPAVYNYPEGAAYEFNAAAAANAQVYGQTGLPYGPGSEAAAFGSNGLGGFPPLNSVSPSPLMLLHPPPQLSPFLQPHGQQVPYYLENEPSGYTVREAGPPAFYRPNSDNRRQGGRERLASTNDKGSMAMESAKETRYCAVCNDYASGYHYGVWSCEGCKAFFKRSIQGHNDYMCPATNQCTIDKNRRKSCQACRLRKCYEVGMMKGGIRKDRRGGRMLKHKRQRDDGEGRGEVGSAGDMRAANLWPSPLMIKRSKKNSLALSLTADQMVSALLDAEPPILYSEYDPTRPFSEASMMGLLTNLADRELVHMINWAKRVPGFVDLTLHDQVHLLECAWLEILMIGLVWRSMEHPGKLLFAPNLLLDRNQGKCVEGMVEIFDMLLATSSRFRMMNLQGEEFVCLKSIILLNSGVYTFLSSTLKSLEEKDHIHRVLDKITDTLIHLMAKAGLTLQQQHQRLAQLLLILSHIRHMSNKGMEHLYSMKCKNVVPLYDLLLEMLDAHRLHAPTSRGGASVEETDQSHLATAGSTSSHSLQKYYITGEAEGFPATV
In short: (§1)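 Competitive radiometric binding with purified full-length human ERα or ERβ, 10 nM [3H]estradiol tracer. Receptor–tracer complex adsorbed on hydroxylapatite. Incubation at 0 °C for 18-24 h. RBA expressed relative to estradiol = 100%. Mean of at least 2, typically 3 or more, independent determinations (±SD); coefficient of variation 0.3.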

[2] = molecular target: Estrogen receptor beta (Homo sapiens) (UniProt Q92731); experiment: Relative binding affinity was determined for Estrogen receptor 2 using 10 nM [3H]E2 as tracer (estradiol 100%); in short: as §1
[3] = molecular target: Estrogen receptor (Homo sapiens) (UniProt Q92731+P03372); experiment: RBA ratio between ERalpha and ERbeta; assay type: protein assay
Sequence of Estrogen receptor (Homo sapiens) (UniProt Q92731+P03372) (Q92731 whole entry, looked up, one chain of several): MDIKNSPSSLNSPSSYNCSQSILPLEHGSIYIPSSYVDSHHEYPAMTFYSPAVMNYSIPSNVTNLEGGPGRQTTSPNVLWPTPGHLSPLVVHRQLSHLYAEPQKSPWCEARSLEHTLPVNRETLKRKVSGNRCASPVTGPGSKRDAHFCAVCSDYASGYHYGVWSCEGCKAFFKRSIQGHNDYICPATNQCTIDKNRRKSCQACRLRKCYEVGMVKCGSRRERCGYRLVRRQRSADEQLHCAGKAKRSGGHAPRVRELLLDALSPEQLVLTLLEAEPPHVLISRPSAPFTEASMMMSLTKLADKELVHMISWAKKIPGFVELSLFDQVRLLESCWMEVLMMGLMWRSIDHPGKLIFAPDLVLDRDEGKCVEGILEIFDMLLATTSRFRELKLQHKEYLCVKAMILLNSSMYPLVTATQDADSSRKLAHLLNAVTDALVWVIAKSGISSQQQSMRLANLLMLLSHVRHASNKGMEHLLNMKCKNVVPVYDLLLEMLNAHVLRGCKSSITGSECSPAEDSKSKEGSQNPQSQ

Sequence of Estrogen receptor beta (Homo sapiens) (Q92731 whole entry): as the sequence (Q92731 whole entry, looked up, one chain of several) above

SMILES | RBA [1] | RBA [2] | Ratio [3]
CCCc1c(-c2ccc(O)cc2)nn(-c2ccc(O)cc2)c1-c1ccc(O)cc1 | 49 |  | 
CCCCc1c(-c2ccc(O)cc2)nn(-c2ccc(O)cc2)c1-c1ccc(O)cc1 | 14 | 0.18 | 77
CCCCc1c(-c2ccc(O)cc2)nn(-c2ccccc2)c1-c1ccc(O)cc1 | 8.7 | 0.47 | 19
CC(C)Cc1c(-c2ccc(O)cc2)nn(-c2ccccc2)c1-c1ccc(O)cc1 | 56 | 1.4 | 40
CCc1c(-c2ccccc2)nn(-c2ccc(O)cc2)c1-c1ccccc1 | 3.1 | 1.5 | 2.1
CCc1c(-c2ccc(O)cc2)nn(-c2ccc(O)cc2)c1-c1ccc(O)cc1 | 36 | 0.15 | 240
CC(C)Cc1c(-c2ccc(O)cc2)nn(-c2ccc(O)cc2)c1-c1ccc(O)cc1 | 75 | 0.89 | 84
CCCc1c(-c2ccc(O)cc2)nn(-c2ccccc2)c1-c1ccc(O)cc1 | 16.8 | 0.52 | 32
CCc1c(-c2ccccc2)nn(-c2ccccc2)c1-c1ccc(O)cc1 | 0.04 | 0.06 | 0.67
Cc1c(-c2ccc(O)cc2)nn(-c2ccccc2)c1-c1ccc(O)cc1 | 0.76 | 0.28 | 2.7
CC(C)c1c(-c2ccc(O)cc2)nn(-c2ccccc2)c1-c1ccc(O)cc1 | 5.6 | 0.86 | 6.5
CCc1c(-c2ccc(O)cc2)nn(-c2ccccc2)c1-c1ccccc1 | 2.6 | 0.61 | 4.3
CCc1c(-c2ccc(O)cc2)nn(-c2ccc(O)cc2)c1-c1ccccc1 | 8.9 | 0.32 | 28
CCc1c(-c2ccccc2)nn(-c2ccc(O)cc2)c1-c1ccc(O)cc1 | 7 | 0.8 | 9
CCc1c(-c2ccc(O)cc2)nn(-c2ccccc2)c1-c1ccc(O)cc1 | 31 | 1.1 | 28
